Experimental data reported in ChEMBL document CHEMBL6092204, “Synthesis of pyridyl pyrimidine hedgehog signaling pathway inhibitors and their antitumor activity in human pancreatic cancer” (Eur J Med Chem, 2024).
Active and inactive are the calls of the source. The rule behind the calls is not given here.

Assays:
BXPC-3 [1] = assay: Induction of apoptosis in human BXPC-3 cells assessed as late apoptotic cells at 8 uM incubated for 48 hrs by Annexin V-FITC/PI staining based flow cytometry (reference value: 6.72 %); format: functional
[2] = Toxicity in BALB/c nude mouse xenografted with human BxPC-3 cells assessed as necrosis in liver at 5 to 15 mg/kg, ip qd for 21 days by H and E staining based analysis; details: in vivo, 504 h
PANC-1 [3] = assay: Induction of apoptosis in human PANC-1 cells assessed as viable cells at 10 uM incubated for 48 hrs by Annexin V-FITC/PI staining based flow cytometry (reference value: 93.2 %); format: functional; details: read-out: Activity
[4] = Toxicity in BALB/c nude mouse xenografted with human BxPC-3 cells assessed as cellular edema in liver at 5 to 15 mg/kg, ip qd for 21 days by H and E staining based analysis; details: in vivo, 504 h
[5] = Toxicity in BALB/c nude mouse xenografted with human BxPC-3 cells assessed as cellular edema in heart at 5 to 15 mg/kg, ip qd for 21 days by H and E staining based analysis; details: in vivo, 504 h
BxPC-3 [6] = assay: Antitumor activity aginst human BxPC-3 cells xenografted in BALB/c nude mouse assessed as decrease in tumor volume at 5 mg/kg, ip qd for 21 days relative to control; parameters: scale not given: the % may be the effect or the level left; details: time 21 day
[7] = Toxicity in BALB/c nude mouse xenografted with human BxPC-3 cells assessed as tissue fibrosis in lung at 5 to 15 mg/kg, ip qd for 21 days by H and E staining based analysis; details: in vivo, 504 h
BXPC-3 [8] = assay: Induction of apoptosis in human BXPC-3 cells assessed as early apoptotic cells at 5 uM incubated for 48 hrs by Annexin V-FITC/PI staining based flow cytometry (reference value: 1.11 %); format: functional
PANC-1 [9] = assay: Induction of cell cycle arrest in human PANC-1 cells assessed as accumulation at S phase at 2.5 uM incubated for 48 hrs by PI/RNase staining based flow cytometry (reference value: 7.58 %); format: functional
BXPC-3 [10] = assay: Inhibition of Hh signaling pathway in human BXPC-3 cells assessed as reduction in Gli1 level incubated for 48 hrs by Western blot analysis; format: cell-based; details: dose 2.5-10 µM
How it was run: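 Cells were treated in 6-well plates for 48 h, lysed by sonication in RIPA with PMSF, and quantified by BCA. 20-30 μg protein was run on 6-12% gradient SDS-PAGE and transferred to PVDF. Membranes were blocked 2 h at room temperature, probed with anti-Gli1 overnight at 4 °C and secondary 1.5 h at room temperature, then developed by ECL. Densitometry was normalised to β-actin; three separate experiments.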

[11] = Toxicity in BALB/c nude mouse xenografted with human BxPC-3 cells assessed as inflammatory infiltration in liver at 5 to 15 mg/kg, ip qd for 21 days by H and E staining based analysis; details: in vivo, 504 h
PANC-1 [12] = assay: Induction of apoptosis in human PANC-1 cells assessed as late apoptotic cells at 10 uM incubated for 48 hrs by Annexin V-FITC/PI staining based flow cytometry (reference value: 2.74 %); format: functional
BXPC-3 [13] = assay: Induction of cell cycle arrest in human BXPC-3 cells assessed as accumulation at G2 phase at 5 uM incubated for 48 hrs by PI/RNase staining based flow cytometry (reference value: 8.15 %); format: functional
PANC-1 [14] = assay: Induction of apoptosis in human PANC-1 cells assessed as early apoptotic cells at 5 uM incubated for 48 hrs by Annexin V-FITC/PI staining based flow cytometry (reference value: 1.88 %); format: functional
PANC-1 [15] = assay: Induction of cell cycle arrest in human PANC-1 cells assessed as accumulation at G1 phase at 5 uM incubated for 48 hrs by PI/RNase staining based flow cytometry (reference value: 82.0 %); format: functional
[16] = Toxicity in BALB/c nude mouse xenografted with human BxPC-3 cells assessed as tissue fibrosis in spleen at 5 to 15 mg/kg, ip qd for 21 days by H and E staining based analysis; details: in vivo, 504 h
BXPC-3 [17] = assay: Induction of apoptosis in human BXPC-3 cells assessed as necrotic cells at 5 uM incubated for 48 hrs by Annexin V-FITC/PI staining based flow cytometry (reference value: 0.71 %); format: functional
BXPC-3 [18] = assay: Induction of apoptosis in human BXPC-3 cells assessed as late apoptotic cells at 2.5 uM incubated for 48 hrs by Annexin V-FITC/PI staining based flow cytometry (reference value: 6.72 %); format: functional
PANC-1 [19] = assay: Inhibition of cell migration in human PANC-1 cells incubated for 48 hrs by crystal violet staining based transwell assay; format: functional; details: dose 2.5-10 µM
How it was run: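 Cells at 1.5×10^5 cells/mL in serum-free medium containing drug were added to the upper Transwell chamber (200 μL), with medium containing 10% FBS below. After 48 h, non-migrated cells were swabbed off. Inserts were fixed in 4% paraformaldehyde for 15-20 min and stained with 0.5% crystal violet. Cells were counted in four random fields at 100×; n = 3.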

PANC-1 [20] = assay: Antiproliferative activity against human PANC-1 cells assessed as inhibition of cell viability incubated for 48 hrs by MTT assay; format: functional, cell-based; details: PANC-1, 48 h
How it was run: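 Cells in log phase were seeded at 8,000-10,000/well and allowed to adhere overnight at 37 °C, 5% CO2. Compound from DMSO stock, diluted in medium, was applied for 48 h; controls got drug-free medium, blanks held medium only. MTT (5 mg/mL stock) 4 h, formazan dissolved in DMSO, A490 read. Viability was blank-corrected against untreated cells; IC50 came from a fitted curve; three separate experiments.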

BxPC-3 [21] = assay: Antitumor activity aginst human BxPC-3 cells xenografted in BALB/c nude mouse assessed as decrease in tumor weight at 15 mg/kg, ip qd for 21 days; details: time 21.0 day
PANC-1 [22] = assay: Induction of cell cycle arrest in human PANC-1 cells assessed as accumulation at G2 phase at 10 uM incubated for 48 hrs by PI/RNase staining based flow cytometry (reference value: 5.83 %); format: functional
[23] = Toxicity in BALB/c nude mouse xenografted with human BxPC-3 cells assessed as necrosis in spleen at 5 to 15 mg/kg, ip qd for 21 days by H and E staining based analysis; details: in vivo, 504 h
PANC-1 [24] = assay: Induction of cell cycle arrest in human PANC-1 cells assessed as accumulation at G1 phase at 10 uM incubated for 48 hrs by PI/RNase staining based flow cytometry (reference value: 82.0 %); format: functional
BXPC-3 [25] = assay: Induction of cell cycle arrest in human BXPC-3 cells assessed as accumulation at S phase at 10 uM incubated for 48 hrs by PI/RNase staining based flow cytometry (reference value: 8.18 %); format: functional
PANC-1 [26] = assay: Induction of apoptosis in human PANC-1 cells assessed as viable cells at 5 uM incubated for 48 hrs by Annexin V-FITC/PI staining based flow cytometry (reference value: 93.2 %); format: functional; details: read-out: Activity

In the case of `CN(C)Cc1ccc(NC(=O)c2ccc(Nc3nccc(-c4cccnc4)n3)cc2)cc1`, the Activity (BXPC-3 [1]) is reported as 12.3%, the Activity [2] is reported as “Non-toxic” and the viability at 10 µM (PANC-1 [3]) is reported as 71%. The Activity [4] was “Non-toxic”, the Activity [5] was “Non-toxic” and the Activity (BxPC-3 [6]) was 73%. The Activity [7] was “Non-toxic”, the Activity (BXPC-3 [8]) was 2.71% and the Activity (PANC-1 [9]) was 7.73%. The inhibition (BXPC-3 [10]) was “Dose-dependent-effect”, the Activity [11] was “Non-toxic” and the Activity (PANC-1 [12]) was 22.3%. It also gave an Activity (BXPC-3 [13]) of 12.5%, an Activity (PANC-1 [14]) of 3.29% and an Activity (PANC-1 [15]) of 84.2%. The Activity [16] was “Non-toxic”, the Activity (BXPC-3 [17]) was 1.02% and the Activity (BXPC-3 [18]) was 8.06%. The inhibition (PANC-1 [19]) was “Dose-dependent-effect”, the IC50 (PANC-1 [20]) was 4.2 µM and the Activity (BxPC-3 [21]) was “Active”. For the same compound, the Activity (PANC-1 [22]) was 12.2%, the Activity [23] was “Non-toxic” and the Activity (PANC-1 [24]) was 72.7%. It also gave an Activity (BXPC-3 [25]) of 3.11% and a viability at 5 µM (PANC-1 [26]) of 87.3%.
